{
  "source": "ChEMBL document CHEMBL4325933",
  "about": "“Potent, Selective, and Cell-Penetrating Inhibitors of Kallikrein-Related Peptidase 4 Based on the Cyclic Peptide MCoTI-II” (ACS Med Chem Lett, 2018)",
  "key": {"Homo sapiens [1]": {"species_on_record": "Homo sapiens", "assay": "Selectivity ratio of Ki for plasmin (unknown origin) to Ki for KLK4 (unknown origin) expressed in sf9 cells"}, "Homo sapiens [2]": {"species_on_record": "Homo sapiens", "assay": "Selectivity ratio of Ki for KLK14 (unknown origin) expressed in sf9 cells to Ki for KLK4 (unknown origin) expressed in sf9 cells"}, "Homo sapiens [3]": {"species_on_record": "Homo sapiens", "assay": "Selectivity ratio of Ki for thrombin (unknown origin) to Ki for KLK4 (unknown origin) expressed in sf9 cells"}, "Coagulation factor X": {"target": "Coagulation factor X (Homo sapiens, UniProt P00742)", "sequence (P00742 41-179 limits assumed)": "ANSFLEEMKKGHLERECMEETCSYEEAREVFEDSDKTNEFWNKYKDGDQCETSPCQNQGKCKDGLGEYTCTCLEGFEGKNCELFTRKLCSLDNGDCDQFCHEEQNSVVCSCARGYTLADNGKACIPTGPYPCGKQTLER", "sequence (P00742 235-488 limits assumed)": "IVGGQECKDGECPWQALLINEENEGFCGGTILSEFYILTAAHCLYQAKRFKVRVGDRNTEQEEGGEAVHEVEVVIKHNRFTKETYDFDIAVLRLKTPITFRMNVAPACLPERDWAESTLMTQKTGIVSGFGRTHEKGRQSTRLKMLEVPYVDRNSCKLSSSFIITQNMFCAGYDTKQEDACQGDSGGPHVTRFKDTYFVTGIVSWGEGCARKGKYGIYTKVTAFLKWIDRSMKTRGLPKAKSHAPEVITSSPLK", "assay": "Inhibition of factor 10a (unknown origin) using Ac-QRSR-pNA as substrate preincubated for 30 mins followed by substrate addition and measured for 7 mins by spectrophotometric method"}, "Homo sapiens [4]": {"species_on_record": "Homo sapiens", "assay": "Selectivity ratio of Ki for KLK7 (unknown origin) expressed in Pichia pastoris strain X-33 to Ki for KLK4 (unknown origin) expressed in sf9 cells"}, "Coagulation factor XII": {"target": "T1, Coagulation factor XII (Homo sapiens, UniProt P00748)", "T1 sequence (P00748 whole entry)": "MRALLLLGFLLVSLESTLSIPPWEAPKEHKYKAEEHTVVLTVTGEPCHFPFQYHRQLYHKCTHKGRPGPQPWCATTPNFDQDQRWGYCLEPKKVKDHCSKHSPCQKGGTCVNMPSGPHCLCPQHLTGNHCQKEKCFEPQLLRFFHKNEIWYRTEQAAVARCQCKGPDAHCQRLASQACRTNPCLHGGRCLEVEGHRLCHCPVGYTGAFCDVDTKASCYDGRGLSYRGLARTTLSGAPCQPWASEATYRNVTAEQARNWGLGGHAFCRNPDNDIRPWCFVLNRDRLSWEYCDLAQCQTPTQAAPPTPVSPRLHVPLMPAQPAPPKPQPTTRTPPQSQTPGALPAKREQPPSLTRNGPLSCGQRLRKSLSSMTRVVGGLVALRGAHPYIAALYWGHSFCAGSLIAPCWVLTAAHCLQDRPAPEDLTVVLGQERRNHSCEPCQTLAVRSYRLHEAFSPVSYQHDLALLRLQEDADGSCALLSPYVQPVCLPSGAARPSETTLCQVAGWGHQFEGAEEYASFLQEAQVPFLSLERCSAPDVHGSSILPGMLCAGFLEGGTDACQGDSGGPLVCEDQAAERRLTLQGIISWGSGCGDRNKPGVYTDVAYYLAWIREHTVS", "assay": "Inhibition of factor 12a (unknown origin) using Ac-QRFR-pNA as substrate preincubated for 30 mins followed by substrate addition and measured for 7 mins by spectrophotometric method"}, "Kallikrein-7": {"target": "Kallikrein-7 (Homo sapiens, UniProt P49862)", "sequence (P49862 whole entry)": "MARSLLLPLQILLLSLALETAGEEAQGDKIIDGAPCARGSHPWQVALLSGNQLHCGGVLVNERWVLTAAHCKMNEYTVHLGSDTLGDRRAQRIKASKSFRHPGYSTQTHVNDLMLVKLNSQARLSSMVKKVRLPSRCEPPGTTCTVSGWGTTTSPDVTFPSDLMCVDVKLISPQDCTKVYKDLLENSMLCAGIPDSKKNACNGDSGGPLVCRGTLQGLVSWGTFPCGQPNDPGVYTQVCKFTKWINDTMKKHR", "assay": "Inhibition of KLK7 (unknown origin) expressed in Pichia pastoris strain X-33 using KHLY-pNA as substrate preincubated for 30 mins followed by substrate addition and measured for 7 mins by spectrophotometric method"}, "Homo sapiens [5]": {"species_on_record": "Homo sapiens", "assay": "Selectivity ratio of Ki for KLK5 (unknown origin) expressed in Pichia pastoris strain X-33 to Ki for KLK4 (unknown origin) expressed in sf9 cells"}, "Kallikrein-4": {"target": "Kallikrein-4 (Homo sapiens, UniProt Q9Y5K2)", "sequence (Q9Y5K2 whole entry)": "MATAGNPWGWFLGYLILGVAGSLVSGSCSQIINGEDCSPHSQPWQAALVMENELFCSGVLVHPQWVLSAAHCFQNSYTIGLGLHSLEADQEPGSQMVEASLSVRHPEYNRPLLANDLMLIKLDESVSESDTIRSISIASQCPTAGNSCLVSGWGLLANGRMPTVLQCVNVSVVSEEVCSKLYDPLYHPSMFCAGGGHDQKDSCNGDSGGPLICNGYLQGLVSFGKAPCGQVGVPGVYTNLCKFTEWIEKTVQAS", "assay": "Inhibition of KLK4 (unknown origin) expressed in sf9 cells using Ac-FVQR-pNA as substrate preincubated for 30 mins followed by substrate addition and measured for 7 mins by spectrophotometric method"}, "Kallikrein-14": {"target": "T2, Kallikrein-14 (Homo sapiens, UniProt Q9P0G3)", "T2 sequence (Q9P0G3 whole entry)": "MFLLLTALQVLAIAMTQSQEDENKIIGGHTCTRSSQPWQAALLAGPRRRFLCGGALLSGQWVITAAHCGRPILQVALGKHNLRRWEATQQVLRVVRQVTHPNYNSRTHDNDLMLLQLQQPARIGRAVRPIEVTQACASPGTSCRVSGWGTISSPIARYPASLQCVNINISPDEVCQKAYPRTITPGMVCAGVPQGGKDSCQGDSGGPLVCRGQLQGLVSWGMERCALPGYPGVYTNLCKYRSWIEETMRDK", "assay": "Inhibition of KLK14 (unknown origin) expressed in sf9 cells using Ac-YANR-pNA as substrate preincubated for 30 mins followed by substrate addition and measured for 7 mins by spectrophotometric method"}, "Trypsin": {"target": "Trypsin (Homo sapiens, UniProt P07477+P07478+P35030)", "assay": "Inhibition of trypsin (unknown origin) using Bz-FVR-pNA as substrate preincubated for 30 mins followed by substrate addition and measured for 7 mins by spectrophotometric method", "assay_type": "protein assay"}, "[6]": {"assay": "Drug uptake in human HeLa cells at 4 uM using Alexa Fluor 488 conjugated test compound after 1 hr by trypan blue dye based flow cytometry relative to HIV-Tat", "assay_type": "ADME, cell-based", "outline": "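HeLa cells given Alexa Fluor 488-conjugated peptides (4 μM). Mean fluorescence measured by flow cytometry before and after trypan blue quenching of extracellular signal. Values normalized to the HIV-TAT positive control (post-trypan blue). Three independent experiments, SD; one-way ANOVA with Tukey's post hoc test.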"}, "Homo sapiens [7]": {"species_on_record": "Homo sapiens", "assay": "Selectivity ratio of Ki for factor 10a (unknown origin) to Ki for KLK4 (unknown origin) expressed in sf9 cells"}, "Homo sapiens [8]": {"species_on_record": "Homo sapiens", "assay": "Selectivity ratio of Ki for plasma kallikrein (unknown origin) to Ki for KLK4 (unknown origin) expressed in sf9 cells"}, "Kallikrein-5": {"target": "T3, Kallikrein-5 (Homo sapiens, UniProt Q9Y337)", "T3 sequence (Q9Y337 whole entry)": "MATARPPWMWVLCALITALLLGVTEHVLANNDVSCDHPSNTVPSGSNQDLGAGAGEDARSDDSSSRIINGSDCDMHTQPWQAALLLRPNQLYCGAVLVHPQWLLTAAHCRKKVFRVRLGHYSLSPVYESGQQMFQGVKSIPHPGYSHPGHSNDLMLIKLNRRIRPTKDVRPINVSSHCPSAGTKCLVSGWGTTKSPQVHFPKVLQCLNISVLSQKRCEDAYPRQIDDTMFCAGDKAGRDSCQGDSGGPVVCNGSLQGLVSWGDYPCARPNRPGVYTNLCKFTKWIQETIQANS", "assay": "Inhibition of KLK5 (unknown origin) expressed in Pichia pastoris strain X-33 using Ac-YRSR-pNA as substrate preincubated for 30 mins followed by substrate addition and measured for 7 mins by spectrophotometric method"}, "Plasminogen": {"target": "Plasminogen (Homo sapiens, UniProt P00747)", "sequence (P00747 97-580 limits assumed)": "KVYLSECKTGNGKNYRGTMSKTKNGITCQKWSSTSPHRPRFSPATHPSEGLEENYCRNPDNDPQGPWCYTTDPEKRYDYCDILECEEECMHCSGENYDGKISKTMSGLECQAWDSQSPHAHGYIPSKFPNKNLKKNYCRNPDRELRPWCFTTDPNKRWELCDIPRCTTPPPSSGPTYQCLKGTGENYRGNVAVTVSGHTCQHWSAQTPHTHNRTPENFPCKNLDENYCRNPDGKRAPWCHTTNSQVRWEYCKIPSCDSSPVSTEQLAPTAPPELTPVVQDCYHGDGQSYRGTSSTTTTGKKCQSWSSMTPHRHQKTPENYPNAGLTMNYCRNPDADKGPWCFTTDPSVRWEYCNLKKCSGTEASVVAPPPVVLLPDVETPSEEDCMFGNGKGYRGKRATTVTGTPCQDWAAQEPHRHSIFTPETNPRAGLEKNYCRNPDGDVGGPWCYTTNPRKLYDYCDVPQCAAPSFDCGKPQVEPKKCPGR", "sequence (P00747 581-810 limits assumed)": "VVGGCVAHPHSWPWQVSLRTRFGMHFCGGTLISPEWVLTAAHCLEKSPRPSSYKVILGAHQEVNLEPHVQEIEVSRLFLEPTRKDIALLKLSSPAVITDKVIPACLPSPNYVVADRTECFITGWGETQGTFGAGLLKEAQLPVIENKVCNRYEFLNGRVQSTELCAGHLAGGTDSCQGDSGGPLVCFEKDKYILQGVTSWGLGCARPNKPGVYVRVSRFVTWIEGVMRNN", "assay": "Inhibition of plasmin (unknown origin) using Ac-RM(O2)YR-pNA as substrate preincubated for 30 mins followed by substrate addition and measured for 7 mins by spectrophotometric method"}, "Homo sapiens [9]": {"species_on_record": "Homo sapiens", "assay": "Selectivity ratio of Ki for factor 12a (unknown origin) to Ki for KLK4 (unknown origin) expressed in sf9 cells"}, "Plasma kallikrein": {"target": "Plasma kallikrein (Homo sapiens, UniProt P03952)", "sequence (P03952 20-390 limits assumed)": "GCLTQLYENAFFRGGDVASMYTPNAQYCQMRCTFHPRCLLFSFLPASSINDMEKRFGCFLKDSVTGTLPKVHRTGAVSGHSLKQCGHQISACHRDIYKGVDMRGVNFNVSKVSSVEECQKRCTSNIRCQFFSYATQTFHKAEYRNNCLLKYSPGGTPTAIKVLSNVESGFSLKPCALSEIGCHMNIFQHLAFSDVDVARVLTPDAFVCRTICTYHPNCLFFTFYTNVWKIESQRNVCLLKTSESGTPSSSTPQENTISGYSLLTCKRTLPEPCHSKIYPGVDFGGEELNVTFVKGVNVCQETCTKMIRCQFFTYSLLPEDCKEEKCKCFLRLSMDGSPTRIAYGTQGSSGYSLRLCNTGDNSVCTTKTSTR", "sequence (P03952 391-638 limits assumed)": "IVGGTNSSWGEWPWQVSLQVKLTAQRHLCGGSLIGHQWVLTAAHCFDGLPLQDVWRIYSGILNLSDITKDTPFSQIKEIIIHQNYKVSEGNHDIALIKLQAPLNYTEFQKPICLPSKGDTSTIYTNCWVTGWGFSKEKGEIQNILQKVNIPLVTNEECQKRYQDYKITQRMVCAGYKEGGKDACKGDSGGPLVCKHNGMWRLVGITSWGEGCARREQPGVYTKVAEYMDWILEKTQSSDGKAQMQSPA", "assay": "Inhibition of plasma kallikrein (unknown origin) using Ac-NLTR-pNA as substrate preincubated for 30 mins followed by substrate addition and measured for 7 mins by spectrophotometric method"}, "[10]": {"assay": "Stability in human serum at 200 uM up to 24 hrs by RP-HPLC analysis", "assay_type": "ADME, cell-free", "outline": "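Peptides incubated in human serum for up to 24 h. At each time point, the area of the peptide peak on analytical HPLC is expressed as a percentage of the peptide peak in PBS at 0 h. Three independent experiments, SD.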"}, "Prothrombin": {"target": "Prothrombin (Homo sapiens, UniProt P00734)", "assay": "Inhibition of thrombin (unknown origin) using Bz-FVR-pNA as substrate preincubated for 30 mins followed by substrate addition and measured for 7 mins by spectrophotometric method"}, "HeLa": {"system": "HeLa", "assay": "Cytotoxicity against human HeLa cells up to 64 uM after 2 hrs by resazurin dye based assay", "assay_type": "cell-based", "outline": "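HeLa cells exposed to peptides for 2 h, concentrations up to 64 μM. Resazurin then added for 18 h at 37 °C. Resorufin absorbance read at 540 and 620 nm, and viability % expressed as the A620/A540 ratio. Three independent experiments, standard deviation.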"}},
  "note": "Positions of bridges follow the written chain, without caps; N, C: chain ends. Residues, ends and D or L forms follow the SMILES beside them.",
  "data": [
    {"smiles": "CC[C@H](C)[C@@H]1NC(=O)[C@@H]2CSSC[C@@H]3NC(=O)[C@H](Cc4ccccc4)NC(=O)CNC(=O)CNC(=O)[C@H](CC(=O)O)NC(=O)[C@H](CO)NC(=O)CNC(=O)[C@H](CO)NC(=O)CNC(=O)[C@@H]4CSSC[C@H](NC(=O)[C@H](CC(=O)O)NC(=O)[C@H](CO)NC(=O)[C@H](CC(=O)O)NC(=O)[C@H](CCCNC(=N)N)NC(=O)[C@H](CCCNC(=N)N)NC(=O)[C@H](CSSC[C@H](NC1=O)C(=O)N[C@@H](CCCNC(=N)N)C(=O)NCC(=O)N[C@@H](CC(N)=O)C(=O)NCC(=O)N[C@@H](Cc1ccc(O)cc1)C(=O)N4)NC(=O)[C@H](CCCCN)NC(=O)[C@H](CCCCN)NC(=O)[C@H](CC(C)C)NC(=O)[C@H]([C@@H](C)CC)NC(=O)[C@H](CCCNC(=N)N)NC(=O)[C@H](CCC(N)=O)NC3=O)C(=O)N1CCC[C@H]1C(=O)NCC(=O)N[C@@H](C)C(=O)N2", "note": "(cyclo(ACICRGNGYCGSGSDGGFCQRILKKCRRDSDCPG); disulfide 2-19, 4-26, 10-32)", "values": [
      {"measurement": "Ratio Ki", "setting": "Homo sapiens [1]", "result": "> 100000"},
      {"measurement": "Ratio Ki", "setting": "Homo sapiens [2]", "result": "> 100000"},
      {"measurement": "Ratio Ki", "setting": "Homo sapiens [3]", "result": "> 100000"},
      {"measurement": "Ki", "setting": "Coagulation factor X", "result": 500, "unit": "nM"},
      {"measurement": "Ratio Ki", "setting": "Homo sapiens [4]", "result": "> 100000"},
      {"measurement": "Ki", "setting": "Coagulation factor XII", "result": "> 10", "unit": "µM"},
      {"measurement": "Ki", "setting": "Kallikrein-7", "result": "> 10", "unit": "µM"},
      {"measurement": "Ratio Ki", "setting": "Homo sapiens [5]", "result": "> 100000"},
      {"measurement": "Ki", "setting": "Kallikrein-4", "result": 0.1, "unit": "nM"},
      {"measurement": "Ki", "setting": "Kallikrein-14", "result": "> 10", "unit": "µM"},
      {"measurement": "Ki", "setting": "Trypsin", "result": 31, "unit": "nM"},
      {"measurement": "Drug uptake", "setting": "[6]", "result": 23, "unit": "%"},
      {"measurement": "Ratio Ki", "setting": "Homo sapiens [7]", "result": 5000},
      {"measurement": "Ratio Ki", "setting": "Homo sapiens [8]", "result": "> 100000"},
      {"measurement": "Ki", "setting": "Kallikrein-5", "result": "> 10", "unit": "µM"},
      {"measurement": "Ki", "setting": "Plasminogen", "result": "> 10", "unit": "µM"},
      {"measurement": "Ratio Ki", "setting": "Homo sapiens [9]", "result": "> 100000"},
      {"measurement": "Ki", "setting": "Plasma kallikrein", "result": "> 10", "unit": "µM"},
      {"measurement": "Stability", "setting": "[10]", "result": "Stable"},
      {"measurement": "Ki", "setting": "Prothrombin", "result": "> 10", "unit": "µM"},
      {"measurement": "Activity", "setting": "HeLa", "result": "Non-Toxic"}
    ]}
  ]
}
